Compounds with a hit are over-represented: about 3.7% of the library has one in this group of screens.
KCNK3 inh = human KCNK3 channel inhibitors, primary screen, CHO cells, FluxOR thallium flux, B-score. B-score at 10 µM. 0.84% of 340,000 active. Potassium channel subfamily K member 3 (Homo sapiens), O14649. FluxOR fluorescence; stronger effect = lower value;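 active = B-score under library mean minus 4 SD, starting fluorescence ratio at most library mean plus 5 SD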;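 also: more negative B-score means stronger inhibition of thallium flux through KCNK3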
Target sequence (O14649 whole entry, looked up): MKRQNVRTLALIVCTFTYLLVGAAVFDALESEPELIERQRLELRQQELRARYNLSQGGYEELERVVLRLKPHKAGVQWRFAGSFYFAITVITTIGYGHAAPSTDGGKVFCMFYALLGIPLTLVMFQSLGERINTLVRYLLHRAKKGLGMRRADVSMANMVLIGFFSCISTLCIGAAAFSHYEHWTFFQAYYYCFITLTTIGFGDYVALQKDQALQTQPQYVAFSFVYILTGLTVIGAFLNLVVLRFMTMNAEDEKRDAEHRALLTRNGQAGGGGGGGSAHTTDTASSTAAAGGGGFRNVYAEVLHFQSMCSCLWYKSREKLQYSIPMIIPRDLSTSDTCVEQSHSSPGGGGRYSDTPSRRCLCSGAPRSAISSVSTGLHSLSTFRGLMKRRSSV
hERG protect = hERG rescue from dofetilide block, primary screen, cell-based, CHO-hERG, FluxOR thallium flux, dofetilide IC70; Voltage-gated inwardly rectifying potassium channel KCNH2 (Homo sapiens), Q12809; dofetilide IC70 present; activation (rescue from dofetilide block), less the hit threshold, % at 10 µM; 0.51% of 310,000 active; AID 1511, 2009;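 active = activation above the mean of controls blocked by dofetilide plus 5 SD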;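 also: thallium influx through hERG after potassium depolarization seen as dye fluorescence rise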
Kir21 block = inhibitors of mouse Kir2.1 inward-rectifier potassium channel | HEK293-Kir2.1, FluxOR thallium flux fluorescence; stronger effect = lower value | 0.85% of 310,000 active | B-score at 10 µM | AID 1672, 2009 | Inward rectifier potassium channel 2 (Mus musculus), P35561;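 active = fluorescence ratio B-score at or below minus 3 SD of library scores, with starting-brightness B-score within 2 SD, cut at about -4.2 in these data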;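 also: channel flux triggered by added potassium and thallium sulfate stimulus; B-score of peak minus minimum fluorescence over baseline after thallium stimulus; more negative B-score means stronger Kir2.1 block with less thallium influx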
KCNQ1 inh = inhibitors of human KCNQ1 channel, primary screen, cell-based, thallium flux, high-throughput; Potassium voltage-gated channel subfamily KQT member 1 (Homo sapiens), P51787; 1.3% of 310,000 active; B-score at 10 µM; AID 2642, 2010; CHO-K1 KCNQ1, FluxOR thallium flux fluorescence; stronger effect = higher value;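 active = compounds whose thallium flux B-score, printed positive for inhibition, exceeds three library SD while starting fluorescence stays within three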;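 also: channel opened by potassium depolarization with thallium stimulus after 20 min compound exposure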
KCNQ1 act = potentiators or activators of KCNQ1 channel, primary screen, cell-based, thallium flux, high-throughput; CHO-K1 KCNQ1, thallium flux FluxOR fluorescence; stronger effect = higher value; B-score at 10 µM; 0.35% of 310,000 active; AID 2648, 2010;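 active = fluorescence ratio B-score, a plate-corrected score, at least three library SD, with initial intensity B-score within 5 SD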
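Assay system: CHO-K1 cells stably expressing KCNQ1. Medium: assay buffer for compound exposure, DMSO matched across wells. Timing: 37 °C overnight plating, 90-min dark dye load, 20-min compound pretreatment. Signal: kinetic FluxOR fluorescence, 10 s baseline plus 110 s post-stimulus.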
KCNK9 inh = KCNK9 potassium channel inhibitors, primary screen, HEK293 cells, thallium flux | B-score at 10 µM | Potassium channel subfamily K member 9 (Homo sapiens), Q9NPC2 | FluxOR thallium flux fluorescence; stronger effect = lower value | 1.2% of 310,000 active;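 active = ratio B-score over 3 SD below the library mean, with starting fluorescence within 5 SD of its mean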;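 also: negative B-score means less thallium flux so channel inhibition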
Target sequence (Q9NPC2 whole entry, looked up): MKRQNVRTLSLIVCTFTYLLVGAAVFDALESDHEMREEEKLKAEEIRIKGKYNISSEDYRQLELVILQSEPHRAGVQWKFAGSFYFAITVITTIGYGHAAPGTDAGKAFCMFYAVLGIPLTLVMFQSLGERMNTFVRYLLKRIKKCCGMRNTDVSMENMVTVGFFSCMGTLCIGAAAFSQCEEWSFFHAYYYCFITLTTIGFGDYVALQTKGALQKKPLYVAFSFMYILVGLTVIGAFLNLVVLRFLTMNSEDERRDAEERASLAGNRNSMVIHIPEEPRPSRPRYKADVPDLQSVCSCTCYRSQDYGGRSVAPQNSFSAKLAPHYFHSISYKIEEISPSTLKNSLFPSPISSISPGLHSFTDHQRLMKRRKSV
KCNK9 inh conf = KCNK9 potassium channel inhibitors, confirmation, HEK293 cells, thallium flux, duplicate. shares compounds with KCNK9 inh. FluxOR thallium flux fluorescence. 43% of 4,900 active. inhibition, % at 10 µM;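 active = thallium signal inhibited by more than 5 SD of the compound-free buffer control wells, on both duplicate plates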
Kir2-1 spec = mouse Kir2.1 channel inhibition, confirmation, selectivity assay for KCNK9 modulator project, cell-based, HEK293, thallium flux | shares compounds with KCNK9 inh | Kir2.1 cells, FluxOR thallium flux fluorescence | inhibition, % at 10 µM | 4% of 4,900 active;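 active = thallium signal drop more than 5 SD beyond the mean of the no-compound control wells, seen in both duplicate plates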;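 also: signal is fluorescence rise after thallium addition divided by baseline fluorescence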
KCNK9 uninduced = thallium flux in non-induced HEK293 cells, confirmation, counter-screen for KCNK9 inhibitor project, cell-based, second counter screen, non-induced KCNK9-HEK293. 40% of 4,900 active. FluxOR thallium flux. inhibition, % at 10 µM. AID 492997, 2010. shares compounds with KCNK9 inh;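 active = thallium signal drop beyond 5 SD of the untreated control mean, on both duplicate plates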
KCNK3 confirm = retest of human KCNK3 channel inhibitors, confirmation, CHO cells, FluxOR thallium flux, triplicate. shares compounds with KCNK3 inh. FluxOR fluorescence; 0% buffer, 100% carvedilol maximal block. ratio percent of control, % at 10 µM. 99% of 2,400 active;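 active = ratio percent of control, averaged over triplicates, above buffer control mean plus 5 SD, cut at about 64% in these data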;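 also: ratio is the fluorescence rise from min to max over baseline after thallium stimulus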
KCNK3 noninduced = thallium flux inhibition in non-induced cells, primary screen, counter-screen for KCNK3 inhibitor project, cell-based, non-induced KCNK3 line, FluxOR thallium, triplicate; shares compounds with KCNK3 inh; AID 651747, 2012; non-induced KCNK3 parental cells; stronger effect = lower value; 40% of 2,400 active; thallium flux ratio (lower = more inhibition) at 10 µM;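 active = thallium flux ratio, averaged over three wells, more than 5 SD below the buffer control mean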;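 also: host cells are CHO cells without KCNK3 induction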
Each line names hits and unclear results; the compound was inactive in the other large screens (follow-up assays come after a bar, where shown).

CC(C)OC(=O)CSc1nc(Cc2ccccc2)nc2ccccc12	KCNK3 inh -11, KCNK9 inh -15 | KCNK9 inh conf 58% | Kir2-1 spec 36% | KCNK9 uninduced 38% | KCNK3 confirm 97 | KCNK3 noninduced inactive
Cc1cc(C(=O)OCC(=O)NC(C)c2ccc(F)cc2)c(C)o1 (stereo not drawn)	none (no result: hERG protect, Kir21 block, KCNQ1 inh, KCNQ1 act, KCNK9 inh)
COC(=O)c1cc(-c2cc(OC)ccc2OC)nc2c1c(=O)n(C)c(=O)n2Cc1ccccc1	KCNK3 inh -11 | KCNK9 inh conf inactive | Kir2-1 spec inactive | KCNK9 uninduced inactive | KCNK3 confirm 101 | KCNK3 noninduced inactive
Cc1ccc(C2CC(c3ccc(Cl)cc3)=NNC2=O)cc1 (stereo not drawn)	none
Cc1ccc(C(OCC(O)CN2CCCCC2)c2ccccc2)cc1 (stereo not drawn)	none
Cc1sc(NC(=O)c2ccco2)c(CN2CCN(c3ccc(F)cc3)CC2)c1C	KCNK3 inh -10, KCNK9 inh -15 | KCNK9 inh conf inactive | Kir2-1 spec inactive | KCNK9 uninduced 29% | KCNK3 confirm 110 | KCNK3 noninduced 0.15
CN(CCCC1CCCC1)C(=O)c1cc(COc2ccc(F)c(F)c2)on1	KCNK3 inh -9.2, KCNK9 inh -8.8 | KCNK9 inh conf inactive | Kir2-1 spec inactive | KCNK9 uninduced 38% | KCNK3 confirm 122 | KCNK3 noninduced inactive
CCCN(N=Nc1cccc([N+](=O)[O-])c1)c1cccc([N+](=O)[O-])c1	KCNK3 inh -9.2, KCNK9 inh -12 | KCNK9 inh conf 50% | Kir2-1 spec inactive | KCNK9 uninduced 43% | KCNK3 confirm 115 | KCNK3 noninduced inactive
COc1ccc(Cl)cc1S(=O)(=O)N1CCCC1	none
Cc1ccc(O)c(C(=O)CC(=O)c2ccc(C(C)(C)C)cc2)c1	none | KCNK9 inh conf inactive | Kir2-1 spec inactive | KCNK9 uninduced inactive
O=c1cc(N2CCCCC2)c(-c2ccccc2)nn1Cc1ccccc1Cl	KCNK3 inh -9.07, KCNK9 inh -17.7 | KCNK9 inh conf 38.0% | Kir2-1 spec inactive | KCNK9 uninduced 37.5% | KCNK3 confirm 112.3 | KCNK3 noninduced inactive
COc1ccc(Cn2nnnc2C(c2ccccn2)N2CCN(c3cc(Cl)ccc3C)CC2)cc1 (stereo not drawn)	KCNK3 inh -9.52, KCNK9 inh -10.6 | KCNK9 inh conf 43.5% | Kir2-1 spec inactive | KCNK9 uninduced 44.0% | KCNK3 confirm 101.0 | KCNK3 noninduced inactive
S=C1NCCNC(=S)NCCOCCOCCOCCN1	none
COc1ccccc1-n1cnnc1SCC(=O)Nc1cccc(S(N)(=O)=O)c1	none
O=S(=O)(c1ccc(Br)s1)N1CCC(Cc2ccccc2)CC1	KCNK3 inh -9.15 | KCNK9 inh conf inactive | Kir2-1 spec inactive | KCNK9 uninduced inactive | KCNK3 confirm 99.7 | KCNK3 noninduced inactive
COc1ccc(CN(CC(=O)NCCc2ccccc2)C(=O)CCC(=O)Nc2ccccn2)cc1	none
CN(N=Nc1cccc([N+](=O)[O-])c1)c1cccc([N+](=O)[O-])c1	KCNK9 inh -11 | KCNK9 inh conf inactive | Kir2-1 spec inactive | KCNK9 uninduced 34% | KCNK3 confirm 90 | KCNK3 noninduced inactive
COc1ccc(C2CC(c3cccs3)=NN2C(=O)COC(=O)C2CCCCC2)cc1OC (stereo not drawn)	KCNK3 inh -9.58, KCNK9 inh -14.8 | KCNK9 inh conf 43.0% | Kir2-1 spec inactive | KCNK9 uninduced 37.5% | KCNK3 confirm 103.3 | KCNK3 noninduced inactive
Fc1ccc(C(c2nnnn2C2CCCC2)N2CCc3ccccc32)cc1 (stereo not drawn)	KCNK3 inh -9.3, KCNK9 inh -9.5 | KCNK9 inh conf 38% | Kir2-1 spec inactive | KCNK9 uninduced 46% | KCNK3 confirm 107 | KCNK3 noninduced inactive
O=C(N/N=C/c1c(O)ccc2ccccc12)c1cccc(C(F)(F)F)c1	KCNK3 inh -11, KCNK9 inh -9.3 | KCNK9 inh conf 61% | Kir2-1 spec 46% | KCNK9 uninduced 61% | KCNK3 confirm 159 | KCNK3 noninduced 0.091
O=C(COC(=O)c1cccs1)c1ccc2ccccc2c1	KCNK3 inh -13, KCNK9 inh -18 | KCNK9 inh conf 56% | Kir2-1 spec inactive | KCNK9 uninduced 30% | KCNK3 confirm 101 | KCNK3 noninduced inactive
C#CCN1c2ccccc2Sc2cccnc21	none
O=C(C1=C[C@@H](c2ccc(Br)cc2)C[C@@H](OCCCCO)O1)N1CCN(Cc2ccc3c(c2)OCO3)CC1	none
CN(C)S(=O)(=O)N1CCCC(C(=O)c2ccc(-c3ccccc3)c(F)c2)C1 (stereo not drawn)	KCNK3 inh -10.8, KCNK9 inh -8.38 | KCNK9 inh conf 30.5% | Kir2-1 spec inactive | KCNK9 uninduced 45.0% | KCNK3 confirm 118.7 | KCNK3 noninduced inactive
CC(c1ccccc1)N1C(=O)c2ccc(C(=O)Nc3ccccc3C(=O)O)cc2C1=O (stereo not drawn)	none
CCOC(=O)C1CC2=C(CC(C)(C)CC2=O)N(CCOC)C1=O (stereo not drawn)	none (no result: hERG protect, Kir21 block, KCNQ1 inh, KCNQ1 act, KCNK9 inh)

Compound activity from PubChem.
